# Screening results deposited in PubChem by Broad Institute.
# KDM4C inh: inhibitors of GASC-1 (KDM4C) histone demethylase, primary screen, biochemical, single concentration HTS | Lysine-specific demethylase 4C (Homo sapiens), Q9H3R0 | GST-KDM4C 2-372, H3K9me3 peptide, LANCE TR-FRET | inhibition, % at 12.5 µM | hit rate 0.15% among 96,000 | AID 720574, 2013;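 active = mean replicate inhibition above about 25%, with at least 55% of replicates also reaching it, limit read from the data, passing the limit was not always enough; inconclusive = only one of those two conditions met; inactive = neither condition met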
# Target sequence (Q9H3R0 2-372 limits assumed): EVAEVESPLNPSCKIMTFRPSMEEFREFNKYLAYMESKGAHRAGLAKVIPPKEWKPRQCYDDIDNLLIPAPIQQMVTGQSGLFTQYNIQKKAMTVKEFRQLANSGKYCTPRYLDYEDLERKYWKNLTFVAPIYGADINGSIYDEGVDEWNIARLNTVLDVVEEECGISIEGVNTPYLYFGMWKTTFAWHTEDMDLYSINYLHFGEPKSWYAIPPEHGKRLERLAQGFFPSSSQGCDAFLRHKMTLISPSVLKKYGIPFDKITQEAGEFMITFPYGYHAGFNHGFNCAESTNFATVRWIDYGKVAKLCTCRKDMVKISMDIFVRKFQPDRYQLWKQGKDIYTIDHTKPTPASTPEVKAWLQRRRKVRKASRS
#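 reagent = H3K9me3 peptide substrate, Fe(II), 2-oxoglutarate | system = GST-tagged GASC-1 (JMJD2C) catalytic fragment, aa 2-372 | amount = enzyme final amount 10 nM | read-out = Fall in 671/618 emission ratio as inhibition | medium = HEPES buffer, pH 7.5, plus ascorbate | schedule = 30 min reaction, 60 min detection, RT | measured by = LANCE TR-FRET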
# IDH1 mut inh: inhibitors of IDH1 R132H reductase, primary screen, biochemical, plate reader, single point. Isocitrate dehydrogenase [NADP] cytoplasmic (Homo sapiens), O75874. diaphorase/resazurin fluorescence, 60 min. inhibition, % at 10 µM. hit rate 0.18% among 70,000. AID 624101, 2012; in the data active = inhibition above about 34%; inconclusive = no clear call, values can overlap the other calls; inactive = below about 11%
# Pf Dd2 growth: P. falciparum Dd2 growth inhibitors, primary screen, SYBR Green fluorescence, single dose replicates; hit rate 2.3% among 94,000; activity change, % at 10 µM; 72 h; active compounds read low; in the data active = activity change below about -80%; inconclusive = no clear call, values can overlap the other calls
# T cruzi growth-1: T. cruzi intracellular proliferation inhibitors, primary screen, cell-based, beta-gal Tulahuen parasites, NIH3T3 host, luminescence; T. cruzi beta-gal in NIH3T3, GalScreen luminescence, 90 h; inhibition, % at 8.34 µM; hit rate 5.9% among 77,000;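 active = mean inhibition above about 93%, with at least 55% of replicates each passing it, limit read from the data, passing the limit was not always enough; inconclusive = only one of those two conditions holds; inactive = neither condition holds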
# T cruzi growth-2: T. cruzi intracellular proliferation inhibitors, confirmation, cell-based, NIH3T3 host, beta-gal parasite, luminescence, cherry-pick | shares compounds with T cruzi growth-1 | T. cruzi beta-gal in NIH3T3, GalScreen luminescence, 90 h | inhibition, % at 8.35 µM | hit rate 72% among 5,600 | AID 651739, 2012;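 active = mean replicate inhibition above about 95% and at least 55% of replicates individually reaching it, limit read from the data; inconclusive = only one of the two criteria is met; inactive = neither criterion is met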
# T cruzi growth-3: inhibitors of intracellular T. cruzi replication, confirmation, NIH3T3 host cells, beta-gal parasites, cherry-pick, set 2; shares compounds with T cruzi growth-1; inhibition, % at 2.09 µM; T. cruzi beta-gal in NIH3T3, GalScreen luminescence, 90 h; hit rate 21% among 5,600; AID 651740, 2012;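 active = mean inhibition above about 95%, with at least 55% of replicates also reaching it, limit read from the data; inconclusive = meets just one of the two conditions; inactive = meets neither condition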
# NIH3T3 tox: cytotoxicity in mouse NIH/3T3 fibroblasts, confirmation, cytotoxicity control for T. cruzi proliferation inhibitor project, cell-based, cherry-pick, single point. shares compounds with T cruzi growth-1. NIH/3T3 viability, CellTiter-Glo ATP luminescence, 90 h. hit rate 14% among 5,600. cytotoxicity (signal decrease), % at 8.35 µM;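 active = mean signal decrease across replicates above about 35% based on untreated-well scatter, with enough replicates individually passing, limit read from the data; inconclusive = no rule stated though some were filed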
# NIH3T3 tox 2: NIH/3T3 fibroblast cytotoxicity, confirmation, cytotoxicity control, cell-based, cherry-pick, single point, set 2; NIH/3T3 viability, CellTiter-Glo ATP luminescence, 90 h; hit rate 56% among 5,600; shares compounds with T cruzi growth-1; inhibition, % at 24.9 µM;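 active = mean loss of cell viability signal at or above a set limit, and enough replicates individually reaching it; inconclusive = meets only the mean limit or only the replicate share; inactive = meets neither condition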
# Numbers stand for hits; - = inactive; ? = inconclusive; . = no result given. Compounds with a hit are over-represented: about 5.8% of the library has one in this group of screens.
SMILES,KDM4C inh,IDH1 mut inh,Pf Dd2 growth,T cruzi growth-1,T cruzi growth-2,T cruzi growth-3,NIH3T3 tox,NIH3T3 tox 2
Cc1ccc(-c2ccc3c(c2)O[C@H](CN(C)Cc2ccccc2)[C@H](C)CN([C@H](C)CO)S3(=O)=O)cc1,-,-,-,120.5,-,110.1,-,106.3
COc1cccc(-c2ccc([C@H]3[C@@H](CO)N4CCCCN(C(=O)c5ccc(F)cc5)C[C@H]34)cc2)c1,-,.,-,108,108,-,-,104
OC[C@H]1[C@@H](c2ccc(C#Cc3ccccc3)cc2)[C@H]2CN(CC3CCOCC3)CCCCN21,-,.,-,-,.,.,.,.
O=C(C[C@H]1CC[C@@H]2[C@H](COC[C@@H](O)CN2Cc2ccc(Oc3ccccc3)cc2)O1)N1CCOCC1,-,.,-,-,.,.,.,.
COc1cc(C(=O)NC(=S)Nc2cccc(-c3nc4ncccc4o3)c2C)cc(OC)c1OC,.,-,.,.,.,.,.,.
CC(C)CC#Cc1ccc2c(c1)O[C@H](CN(C)C(=O)NC(C)C)[C@@H](C)CN([C@H](C)CO)S2(=O)=O,-,-,-,-,.,.,.,.
C[C@@H]1CCCCO[C@@H](CN(C)C(=O)C2CCCCC2)[C@@H](C)CN([C@H](C)CO)C(=O)c2cc(NC(=O)Cc3ccccc3)ccc2O1,-,-,-,-,.,.,.,.
CCCC#Cc1ccc2c(c1)O[C@@H](CN(C)Cc1cncnc1)[C@@H](C)CN([C@H](C)CO)S2(=O)=O,-,-,-,-,.,.,.,.
C/C=C/c1ccc([C@@H]2[C@@H](CO)N(C(=O)CC)[C@H]2CNC(=O)CC2CC2)cc1,-,.,-,-,.,.,.,.
O=C(C[C@@H]1CC[C@@H]2[C@H](COC[C@@H](O)CN2C(=O)Nc2ccc(Cl)c(Cl)c2)O1)NCc1ccc(Cl)cc1,-,.,-,-,.,.,.,.
COc1ccc(CCO[C@@H]2O[C@H](CO[C@@H]3OC[C@H](O)[C@H](O)[C@H]3O)[C@@H](OC(=O)/C=C/c3ccc(O)c(OC)c3)[C@H](O[C@@H]3O[C@@H](C)[C@H](O)[C@@H](O)[C@H]3O)[C@H]2O)cc1O,.,-,.,.,.,.,.,.
C[C@@H]1CCCCO[C@H](CN(C)S(=O)(=O)c2ccc(Cl)cc2)[C@@H](C)CN([C@@H](C)CO)C(=O)c2cc(NC(=O)NC3CCCCC3)ccc2O1,-,.,.,101,105,-,-,33
COc1ccc(-c2ccc([C@H]3[C@H](CO)N4CCCCN(C(=O)NC(C)C)C[C@@H]34)cc2)cc1,-,.,-,105.2,113.5,-,-,24.8
CC(C)NC(=O)N1CCCCN2[C@@H](CO)[C@H](c3ccc(C#Cc4ccccc4F)cc3)[C@@H]2C1,-,.,-,113,96,-,51,104
CN1C(=O)c2cc(NS(=O)(=O)c3ccc(Cl)cc3)ccc2OC[C@H]2O[C@@H](CC(=O)N3CCc4ccccc4C3)CC[C@@H]21,-,.,-,113.4,103.8,-,-,70.9
CCCNC(=O)N1CC[C@@H]2[C@H]1c1cc(-c3ccccc3)ccc1N(C)[C@H]2CO,-,.,-,?,108,104,-,-
O=C(O)CCCCCC(=O)N/N=C/c1c(O)ccc2ccccc12,.,-,.,.,.,.,.,.
COc1ccc(OC)c(NC(=O)c2ccc(Cl)c(S(=O)(=O)Nc3ccc(C)cc3C)c2)c1,.,-,.,.,.,.,.,.
C[C@H]1CN([C@@H](C)CO)C(=O)c2cc(NC(=O)Nc3ccc4c(c3)OCO4)ccc2O[C@H]1CN(C)Cc1ccc(Oc2ccccc2)cc1,-,-,-,117,109,-,-,41
C[C@H](CO)N1C[C@H](C)[C@H](CN(C)S(=O)(=O)c2ccc(Cl)cc2)Oc2ccc(NC(=O)CCCCCC(=O)Nc3ccccc3N)cc2C1=O,-,-,-,.,.,.,.,.
Cn1c(Cc2ccccc2)nnc1Sc1ccc([N+](=O)[O-])cc1C(=O)N1CCOCC1,.,-,.,.,.,.,.,.
C[C@H](CO)N1C[C@H](C)[C@H](CN(C)C(=O)Cc2ccncc2)Oc2cc(C#CC3CCCC3)ccc2S1(=O)=O,-,.,-,116.3,108.7,-,-,33.3
CN(C)C(=O)c1ccc(-c2ccc([C@H]3[C@@H](CO)N4CCCCN(Cc5cccnc5)C[C@H]34)cc2)cc1,-,.,-,?,104,-,-,-
C[C@H](CO)N1C[C@H](C)[C@@H](CN(C)Cc2ccc(C(F)(F)F)cc2)Oc2ccc(NC(=O)c3ccncc3)cc2CC1=O,-,-,-,96,105,-,-,59
C[C@@H]1CN([C@@H](C)CO)C(=O)c2c(c3ccccc3n2C)-c2ccccc2CO[C@@H]1CN(C)C(=O)Nc1ccnc(N2CCOCC2)c1,-,.,-,.,.,.,.,.
SMILES,KDM4C inh,IDH1 mut inh,Pf Dd2 growth,T cruzi growth-1,T cruzi growth-2,T cruzi growth-3,NIH3T3 tox,NIH3T3 tox 2
COc1ccccc1C#Cc1ccc([C@@H]2[C@@H](CO)N3CCCCN(C(=O)C4CCCC4)C[C@H]23)cc1,.,.,-,112,103,-,-,106
C[C@@H](NC(=O)C[C@@H]1CC[C@H]2[C@@H](COC[C@H](O)CN2C(=O)Nc2cc(Cl)cc(Cl)c2)O1)c1ccccc1,-,.,-,100.3,103.8,-,-,52.3
COc1ccc(Cl)cc1NC(=O)CN(c1ccc(I)cc1)S(C)(=O)=O,.,-,.,.,.,.,.,.
Cc1cc(Cl)ccc1NC(=O)CSc1nnc(-c2cccs2)n1-c1ccccc1,.,-,.,.,.,.,.,.
N#C[C@@H]1[C@@H](c2ccccc2)[C@H](CO)N1C(=O)Cc1ccccc1,-,.,-,100,-,-,-,-
C[C@H]1O[C@@H](O[C@H]2CC[C@@]3(C)C(CC[C@]4(C)C3CC=C3C5CC(C)(C)CC[C@]5(C(=O)O)CC[C@]34C(=O)O)C2(C)C)[C@H](O)[C@@H](O)[C@@H]1O (stereo partly specified),.,-,.,.,.,.,.,.
C[C@@H]1CCCCO[C@H](CN(C)Cc2ccc(C(F)(F)F)cc2)[C@H](C)CN([C@@H](C)CO)C(=O)c2cc(NC(=O)Nc3ccc(F)cc3)ccc2O1,-,.,-,100,?,117,-,30
C[C@H](CO)N1C[C@H](C)[C@H](CN(C)Cc2ccc(O)cc2)OCc2ccccc2-c2c(n(C)c3ccccc23)C1=O,-,.,-,.,.,.,.,.
CS(=O)(=O)N1CCCCN2[C@H](CO)[C@H](c3ccc(C#Cc4ccccn4)cc3)[C@@H]2C1,-,.,-,113.0,-,-,-,-
COc1ccc(S(=O)(=O)N(C)C[C@H]2Oc3c(NC(=O)Nc4cccc5ccccc45)cccc3C(=O)N([C@@H](C)CO)C[C@@H]2C)cc1,-,-,-,100,112,-,-,-
COc1ccc(S(=O)(=O)Nc2ccc3c(c2)C(=O)N([C@@H](C)CO)C[C@@H](C)[C@@H](CN(C)S(=O)(=O)c2ccc(OC)cc2)OCCCC[C@@H](C)O3)cc1,-,-,-,100.2,106.6,102.1,-,-
CC(C)C#Cc1ccc2c(c1)O[C@@H](CN(C)CC1CCCC1)[C@H](C)CN([C@@H](C)CO)S2(=O)=O,-,-,-,91.9,105.5,-,40.7,103.3
C[C@H](O)C#Cc1ccc([C@H]2[C@H]3CN(C(=O)c4ccncc4)CCCCN3[C@H]2CO)cc1,-,.,-,100.9,-,-,-,-
